Published values pooled from the literature.
Target: Dual specificity protein kinase TTK (TTK, Homo sapiens, UniProt P33981)
Residues used in one study (P33981 1-857): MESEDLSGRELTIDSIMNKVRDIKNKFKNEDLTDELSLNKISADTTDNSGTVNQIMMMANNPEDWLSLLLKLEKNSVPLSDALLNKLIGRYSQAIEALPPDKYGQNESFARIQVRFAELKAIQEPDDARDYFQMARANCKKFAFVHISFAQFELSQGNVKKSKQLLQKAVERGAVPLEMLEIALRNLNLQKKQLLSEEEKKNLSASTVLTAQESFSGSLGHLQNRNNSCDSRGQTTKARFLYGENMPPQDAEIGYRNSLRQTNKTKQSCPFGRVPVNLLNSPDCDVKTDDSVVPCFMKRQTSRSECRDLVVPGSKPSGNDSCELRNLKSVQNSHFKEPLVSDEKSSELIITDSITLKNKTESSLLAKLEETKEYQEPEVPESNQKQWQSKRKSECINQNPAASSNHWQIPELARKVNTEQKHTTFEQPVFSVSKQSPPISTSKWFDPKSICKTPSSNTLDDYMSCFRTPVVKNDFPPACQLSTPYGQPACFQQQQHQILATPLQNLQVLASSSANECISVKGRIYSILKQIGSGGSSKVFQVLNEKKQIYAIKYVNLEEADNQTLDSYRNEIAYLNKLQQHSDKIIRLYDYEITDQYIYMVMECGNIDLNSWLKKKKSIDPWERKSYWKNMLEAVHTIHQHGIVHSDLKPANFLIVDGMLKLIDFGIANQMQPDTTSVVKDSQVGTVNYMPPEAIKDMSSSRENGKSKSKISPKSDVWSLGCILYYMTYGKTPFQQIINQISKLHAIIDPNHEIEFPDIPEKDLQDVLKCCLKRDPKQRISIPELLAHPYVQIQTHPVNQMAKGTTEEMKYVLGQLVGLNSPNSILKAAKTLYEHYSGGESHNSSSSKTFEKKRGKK

CN(C(=O)c1ccccc1)c1cc(N(C)c2ccc3c(c2)CCc2ccc(C(=O)NCCN4CCOCC4)cc2C3=O)ccc1F — remaining binding (cell-free assay; competition with immobilised ligand; 1 µM): 87%
Nc1ncnc2occ(-c3ccc(NC(=O)Nc4cc(C(F)(F)F)ccc4F)cc3)c12 — remaining signal (cell-free assay; 20 µM): 4.5%
Cc1ccc(C(=O)NCc2ccsc2)cc1C#Cc1cn(C(C)C)c2ncnc(N)c12 — activity vs control (enzyme activity; inhibitor; 1 µM): 93%
Oc1cccc(-c2nc(N3CCOCC3)c3oc4ncccc4c3n2)c1 — remaining activity (enzyme activity; inhibitor; 10 µM): 66%
N#CCCc1ccc2c(c1)-c1[nH]c3ccc([N+](=O)[O-])cc3c1CC(=O)N2 — remaining signal (cell-free assay; 0.5 µM): 71.7%
FC(F)(F)c1ccc2c(c1)nc(-c1cccnc1)n2C1CC1 — remaining binding (cell-free assay; competition with immobilised ligand; 1 µM): 100%
O=C1Nc2ccc(Cl)cc2C1=Cc1cc(Cl)c(O)c(Cl)c1 — remaining signal (cell-free assay; 0.5 µM): 84.4%
FC(F)(F)Oc1cccc(-c2cnc3ccc(-c4ccncc4)nn23)c1 — activity vs control (enzyme activity; inhibitor; radiometric; 5 µM): 67%
N#CC1c2c([nH]c3c(Cl)c(Cl)ccc23)C(=O)NC12CCCCC2 (racemic) — ΔTm (thermal stability; DSF; 10 µM): 0.9 °C
O=C1NC(=O)c2cc(Nc3ccc(F)cc3)c(Nc3ccc(F)cc3)cc21 — remaining signal (cell-free assay; 0.5 µM): 95.4%
O=C(N1CCS(=O)(=O)CC1)N1C[C@H](c2ccc(OC(F)(F)F)cc2)C[C@H](c2nc(C3CC3)no2)C1 — remaining binding (cell-free assay; competition with immobilised ligand; 1 µM): 82%
Cc1ccc(C(=O)Nc2ccc(CN3CCN(C)CC3)c(C(F)(F)F)c2)cc1C#Cc1cnc2cccnn12 — remaining activity (enzyme activity; 23.5 nM): 77%
Cn1c2c(c3ccc(Cl)c(Cl)c31)C(C#N)C(C)(C)NC2=O (stereo not shown) — ΔTm (thermal stability; DSF; 10 µM): 1.2 °C
CC(C)(C)c1nc(-c2cccc(NS(=O)(=O)c3c(F)cccc3F)c2F)c(-c2ccnc(N)n2)s1 — remaining activity (enzyme activity; inhibitor; radiometric; 1 µM): 92%
CCOCCn1cc(C(=O)Nc2ccc(-n3nc(-c4cccnc4)cc3C(F)(F)F)cn2)ccc1=O — remaining binding (cell-free assay; competition with immobilised ligand; 1 µM): 100%
Oc1cccc(-c2nc(N3CCOCC3)c3oc4ncccc4c3n2)c1 — remaining signal (cell-free assay; 0.5 µM): 93.3%
Cc1nccc(COC(=O)N2C[C@@H]3[C@@H](CNC(=O)c4ccc5[nH]nnc5c4)[C@@H]3C2)n1 — remaining binding (cell-free assay; competition with immobilised ligand; 1 µM): 89%
COc1cc(Nc2cnc(C#N)c(O[C@H](C)CN(C)C)n2)ncc1-c1cnn(C)c1 — remaining activity (enzyme activity; inhibitor; radiometric; 10 µM): 74%
CCCOc1ccc([C@H]2[C@H](C(=O)O)[C@@H](c3ccc4c(c3)OCO4)CN2CC(=O)Nc2c(CC)cccc2CC)cc1 — remaining binding (cell-free assay; competition with immobilised ligand; 1 µM): 94%
Cn1c2c(c3ccc(Cl)c(Cl)c31)C(C#N)C1(CCN(C(=O)OC(C)(C)C)CC1)NC2=O (racemic) — ΔTm (thermal stability; DSF; 10 µM): 0 °C
O=C(NS(=O)(=O)c1ccc(NCC2CCOCC2)c([N+](=O)[O-])c1)c1ccc(N2CCN(Cc3ccc(C(F)(F)F)cc3-c3ccc(Cl)cc3)CC2)cc1Oc1cnc2[nH]ccc2c1 — remaining binding (cell-free assay; competition with immobilised ligand; 1 µM): 100%
CN1CC(Oc2cnc(C#N)cc2-c2ccn3nc(NC(=O)C4CC4)cc3c2)C1 — inhibition (enzyme activity; inhibitor; 1 µM): 12%
